Reference: ChEMBL document CHEMBL2384929, “Synthesis and biological evaluation of fluoro analogues of antimitotic phenstatin” (Bioorg Med Chem, 2013)

What was measured:
[1] = tested on: BT-549; assay: Cytotoxicity against human BT549 cells assessed as growth inhibition after 48 hrs by SRB assay; format: functional; details: BT-549, 48 h
In short: (§1)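 Run in the NCI 60 human tumour cell line panel. Cells exposed for 48 h, growth read by sulforhodamine B. Compounds were first screened at a single 10 µM dose, and those meeting preset threshold inhibition criteria went on to the 5-dose screen. GI50 is the molar concentration giving 50% growth inhibition.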

[2] = tested on: MDA-MB-231; assay: Cytotoxicity against human MDA-MB-231 cells assessed as growth inhibition after 48 hrs by SRB assay; format: functional; details: MDA-MB-231, 48 h; in short: as §1
[3] = tested on: Hs-578T; assay: Cytotoxicity against human Hs578T cells assessed as growth inhibition after 48 hrs by SRB assay; format: functional; in short: as §1
[4] = tested on: SNB-75; assay: Cytotoxicity against human SNB75 cells assessed as growth inhibition after 48 hrs by SRB assay; format: functional; details: SNB-75, 48 h; in short: as §1
[5] = tested on: SF-539; assay: Cytotoxicity against human SF539 cells assessed as growth inhibition after 48 hrs by SRB assay; format: functional; details: SF-539, 48 h; in short: as §1
[6] = tested on: SNB-19; assay: Cytotoxicity against human SNB19 cells assessed as growth inhibition after 48 hrs by SRB assay; format: functional; details: SNB-19, 48 h; in short: as §1
[7] = tested on: SF-268; assay: Cytotoxicity against human SF268 cells assessed as growth inhibition after 48 hrs by SRB assay; format: functional; details: SF-268, 48 h; in short: as §1
[8] = tested on: SN12C; assay: Cytotoxicity against human SN12C cells assessed as growth inhibition after 48 hrs by SRB assay; format: functional; in short: as §1
[9] = tested on: DU-145; assay: Cytotoxicity against human DU145 cells assessed as growth inhibition after 48 hrs by SRB assay; format: functional; details: DU-145, 48 h; in short: as §1
[10] = tested on: RXF 393; assay: Cytotoxicity against human RXF393 cells assessed as growth inhibition after 48 hrs by SRB assay; format: functional; details: RXF 393, 48 h; in short: as §1
[11] = tested on: SK-OV-3; assay: Cytotoxicity against human SKOV3 cells assessed as growth inhibition after 48 hrs by SRB assay; format: functional; details: SK-OV-3, 48 h; in short: as §1
[12] = tested on: ACHN; assay: Cytotoxicity against human ACHN cells assessed as growth inhibition after 48 hrs by SRB assay; format: functional; in short: as §1
[13] = tested on: NCI/ADR-RES; assay: Cytotoxicity against human NCI/ADR-RES cells assessed as growth inhibition after 48 hrs by SRB assay; format: functional; in short: as §1
[14] = tested on: Malme-3M; assay: Cytotoxicity against human MALME-3M cells assessed as growth inhibition after 48 hrs by SRB assay; format: functional; in short: as §1
[15] = tested on: OVCAR-3; assay: Cytotoxicity against human OVCAR3 cells assessed as growth inhibition after 48 hrs by SRB assay; format: functional; details: OVCAR-3, 48 h; in short: as §1
[16] = tested on: MDA-MB-435; assay: Cytotoxicity against human MDA-MB-435 cells assessed as growth inhibition after 48 hrs by SRB assay; format: functional; details: MDA-MB-435, 48 h; in short: as §1
[17] = tested on: M14; assay: Cytotoxicity against human M14 cells assessed as growth inhibition after 48 hrs by SRB assay; format: functional; details: M14, 48 h; in short: as §1
[18] = tested on: KM12; assay: Cytotoxicity against human KM12 cells assessed as growth inhibition after 48 hrs by SRB assay; format: functional; details: KM12, 48 h; in short: as §1
[19] = tested on: SW-620; assay: Cytotoxicity against human SW620 cells assessed as growth inhibition after 48 hrs by SRB assay; format: functional; details: SW-620, 48 h; in short: as §1
[20] = tested on: HCT-15; assay: Cytotoxicity against human HCT15 cells assessed as growth inhibition after 48 hrs by SRB assay; format: functional; details: HCT-15, 48 h; in short: as §1
[21] = tested on: NCI-H460; assay: Cytotoxicity against human NCI-H460 cells assessed as growth inhibition after 48 hrs by SRB assay; format: functional; details: NCI-H460, 48 h; in short: as §1
[22] = tested on: NCI-H522; assay: Cytotoxicity against human NCI-H522 cells assessed as growth inhibition after 48 hrs by SRB assay; format: functional; details: NCI-H522, 48 h; in short: as §1
[23] = tested on: NCI-H23; assay: Cytotoxicity against human NCI-H23 cells assessed as growth inhibition after 48 hrs by SRB assay; format: functional; details: NCI-H23, 48 h; in short: as §1
[24] = tested on: SR; assay: Cytotoxicity against human SR cells assessed as growth inhibition after 48 hrs by SRB assay; format: functional; in short: as §1
[25] = tested on: HL-60(TB); assay: Cytotoxicity against human HL-60(TB) cells assessed as growth inhibition after 48 hrs by SRB assay; format: functional; details: HL-60, 48 h
In short: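 NCI 60-human-cancer-cell-line screen; only compounds meeting predetermined threshold inhibition criteria in the single-dose test went on to the 5-dose screen. Cells exposed for 48 h and growth read by sulforhodamine B assay. GI50 is the molar concentration giving 50% growth inhibition of tumour cells.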

[26] = tested on: K562; assay: Cytotoxicity against human K562 cells assessed as growth inhibition after 48 hrs by SRB assay; format: functional; details: K562, 48 h; in short: as §1
[27] = tested on: CCRF-CEM; assay: Cytotoxicity against human CCRF-CEM cells assessed as growth inhibition after 48 hrs by SRB assay; format: functional; in short: as §1
[28] = Inhibition of sheep brain tubulin assembly by DAPI staining-based fluorescence assay; design: species or system Ovis aries
In short: (§2)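 Tubulin from sheep brain, purified by two assembly–disassembly cycles, at about 2–3 mg/mL in 0.1 M MES, 0.5 mM MgCl2, 1 mM EGTA, 1 mM GTP, pH 6.6. Assembly followed by DAPI fluorescence at 37 °C. Single-point inhibition tested at 100 µM. IC50 is the concentration halving the assembly rate relative to no compound, mean of two experiments, with reference inhibitors run the same day.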

[29] = species: Ovis aries; assay: Inhibition of sheep brain tubulin assembly at 100 uM by DAPI staining-based fluorescence assay; in short: as §2
[30] = tested on: PC-3; assay: Cytotoxicity against human PC3 cells assessed as growth inhibition after 48 hrs by SRB assay; format: functional; details: PC-3, 48 h; in short: as §1
[31] = tested on: MDA-MB-435; assay: Cytotoxicity against human MDA-MB-435 cells assessed as growth inhibition at 10 uM after 48 hrs by SRB assay; format: functional; details: MDA-MB-435, 48 h, read-out: GI
In short: (§3)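 Single-dose NCI 60-cell screen at 10 µM with 48 h exposure and sulforhodamine B read-out. Values are percentage growth per cell line. A summary ratio counts cell lines with 0–50% growth over all cell lines tested.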

[32] = tested on: SR; assay: Cytotoxicity against human SR cells assessed as growth inhibition at 10 uM after 48 hrs by SRB assay; format: functional; details: read-out: GI; in short: as §3

Compound | GI50 [1] [µM] | GI50 [2] [nM] | GI50 [3] [nM] | GI50 [4] [nM] | GI50 [5] [nM] | GI50 [6] [µM] | GI50 [7] [µM] | GI50 [8] [nM] | GI50 [9] [nM] | GI50 [10] [nM] | GI50 [11] [nM] | GI50 [12] [µM] | GI50 [13] [nM] | GI50 [14] [µM] | GI50 [15] [nM] | GI50 [16] [nM] | GI50 [18] [nM] | GI50 [19] [nM] | GI50 [21] [nM] | inhibition [29] [%] | also measured
COc1cc(C(=O)c2cc(OC)c(OC)c(OC)c2)c(OC)cc1F | 0.365 | 388 | 194 | 109 | 164 | 0.419 | 0.748 | 602 | 257 | 144 | 213 | 0.693 | 68 | 0.433 | 45 | 25 | 50 | 63 | 115 | 77 | GI50 [17]: 72 nM; GI50 [20]: 55 nM; GI50 [22]: 102 nM; GI50 [23]: 421 nM; GI50 [24]: 43 nM; GI50 [25]: 203 nM; GI50 [26]: 46 nM; GI50 [27]: 192 nM; IC50 [28]: 24 µM; GI50 [30]: 207 nM
C=C(c1cc(OC)c(OC)c(OC)c1)c1cc(OC)c(F)cc1OC | 4.12 | 945 | 2190 | 920 | 2160 | 3.3 | 2.67 | 498 | 2440 | 2160 | 1050 | 6.54 | 375 | > 10 | 521 | 260 | 568 | 587 | 1220 | 44 | GI50 [17]: 547 nM; GI50 [20]: 666 nM; GI50 [22]: 601 nM; GI50 [23]: 2200 nM; GI50 [24]: 455 nM; GI50 [25]: 273 nM; GI50 [26]: 340 nM; GI50 [27]: 1100 nM; GI50 [30]: 2240 nM
COc1ccc(C(=O)c2cc(OC)c(OC)c(OC)c2)cc1O [PHENSTATIN] |  |  |  |  |  |  |  |  | 34 |  |  |  |  |  | 2 |  |  |  | 6 | 99 | IC50 [28]: 3.43 µM
COc1ccc(C(=O)c2ccc(OC)c(NC(C)=O)c2OC)cc1F |  |  |  |  |  |  |  |  |  |  |  |  |  |  |  |  |  |  |  | 3 | 
COc1ccc(C(=O)c2cc(F)c(F)c(OC)c2F)cc1O | 3.13 | 2090 | 1600 | 1740 | 2470 | 4.39 | 3.85 | 5160 | 2080 | 2470 | 2440 | 6.84 | 789 | 9.53 | 1500 | 285 | 1030 | 703 | 2230 | 88 | GI50 [17]: 804 nM; GI50 [20]: 1760 nM; GI50 [22]: 1340 nM; GI50 [23]: 3750 nM; GI50 [24]: 969 nM; GI50 [25]: 2020 nM; GI50 [26]: 186 nM; GI50 [27]: 3310 nM; IC50 [28]: 28.2 µM; GI50 [30]: 3720 nM
COc1cc(C(=O)c2cc(OC)c(O)c(OC)c2)c(OC)cc1F |  |  |  |  |  |  |  |  |  |  |  |  |  |  |  |  |  |  |  | 48 | inhibition of growth at 10 µM [31]: 21%; inhibition of growth at 10 µM [32]: 22%
COc1ccc(C(=O)c2cc(F)c(F)c(OC)c2F)c(OC)c1N | 34.1 | 8550 | 3780 | 1700 | 3590 | 5.47 | 6.54 | 5810 | 3910 | 4510 | 8370 | 7.9 | 1670 | 11.5 | 2090 | 407 | 890 | 2840 | 3000 | 89 | GI50 [20]: 2980 nM; GI50 [22]: 752 nM; GI50 [23]: 30700 nM; GI50 [24]: 961 nM; GI50 [25]: 3690 nM; GI50 [26]: 1830 nM; GI50 [27]: 3350 nM; IC50 [28]: 29.2 µM; GI50 [30]: 10200 nM
